Key:
Format in all cases: functional
MOLT-4 = experiment: Cytotoxicity against human MOLT4 cells
Summary of the method: (§1)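 Tested in a 60-cell-line human tumor panel screen; the read-out is growth inhibition, reported as GI50 for each cell line.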

TK-10 = experiment: Cytotoxicity against human TK10 cells
Summary of the method: (§2)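 Cell line run as part of the 60-cell-line screening panel; growth inhibition was reported as a GI50 for each line.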

HOP-62 = experiment: Cytotoxicity against human HOP62 cells; summary of the method: as §1
T47D = experiment: Cytotoxicity against human T47D cells; summary of the method: as §2
MDA-MB-435 = experiment: Cytotoxicity against human MDA-MB-435 cells; summary of the method: as §1
786-0 = experiment: Cytotoxicity against human 786-0 cells; summary of the method: as §1
COLO 205 = experiment: Cytotoxicity against human COLO205 cells; summary of the method: as §1
MCF7 = experiment: Cytotoxicity against human MCF7 cells; summary of the method: as §1
MDA-MB-468 = experiment: Cytotoxicity against human MDA-MB-468 cells; summary of the method: as §1
SK-MEL-2 = experiment: Cytotoxicity against human SK-MEL-2 cells; summary of the method: as §1
SF-268 = experiment: Cytotoxicity against human SF268 cells; summary of the method: as §1
BT-549 = experiment: Cytotoxicity against human BT549 cells; summary of the method: as §1
HL-60(TB) = experiment: Cytotoxicity against human HL-60(TB) cells
Summary of the method: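 Tested within the NCI 60-cell-line screen, with GI50 as the read-out. Values are the average of two independent experiments. The lowest concentration tested was 10 nM.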

LOX IMVI = experiment: Cytotoxicity against human LOXIMVI cells; summary of the method: as §1
NCI-H23 = experiment: Cytotoxicity against human NCI-H23 cells; summary of the method: as §1
K562 = experiment: Cytotoxicity against human K562 cells; summary of the method: as §1
NCI-H460 = experiment: Cytotoxicity against human NCI-H460 cells; summary of the method: as §1
HCC 2998 = experiment: Cytotoxicity against human HCC2998 cells; summary of the method: as §1
[1] = Cytotoxicity against human HCT15 cells; summary of the method: as §1
[2] = Cytotoxicity against human UACC62 cells; summary of the method: as §2
MDA-MB-231 = experiment: Cytotoxicity against human MDA-MB-231 cells; summary of the method: as §1
[3] = Cytotoxicity against human UACC257 cells; summary of the method: as §2
SF-295 = experiment: Cytotoxicity against human SF295 cells; summary of the method: as §1
M14 = experiment: Cytotoxicity against human M14 cells; summary of the method: as §1
PC-3 = experiment: Cytotoxicity against human PC3 cells; summary of the method: as §1
SNB-75 = experiment: Cytotoxicity against human SNB75 cells; summary of the method: as §2
SF-539 = experiment: Cytotoxicity against human SF539 cells; summary of the method: as §1
RXF 393 = experiment: Cytotoxicity against human RXF393 cells; summary of the method: as §1
IGROV-1 = experiment: Cytotoxicity against human IGROV1 cells; summary of the method: as §1
[4] = Cytotoxicity against human OVCAR4 cells; summary of the method: as §1
[5] = Cytotoxicity against human NCI-ADR-RES cells; summary of the method: as §1
[6] = Cytotoxicity against human OVCAR3 cells; summary of the method: as §1
CAKI-1 = experiment: Cytotoxicity against human Caki1 cells; summary of the method: as §1
SR = experiment: Cytotoxicity against human SR cells; summary of the method: as §2
CCRF-CEM = experiment: Cytotoxicity against human CCRF-CEM cells
DU-145 = experiment: Cytotoxicity against human DU145 cells; summary of the method: as §1
SK-OV-3 = experiment: Cytotoxicity against human SKOV3 cells; summary of the method: as §1
[7] = Cytotoxicity against human OVCAR8 cells; summary of the method: as §1
SK-MEL-5 = experiment: Cytotoxicity against human SK-MEL-5 cells; summary of the method: as §1
KM12 = experiment: Cytotoxicity against human KM12 cells; summary of the method: as §1
NCI-H226 = experiment: Cytotoxicity against human NCI-H226 cells; summary of the method: as §1
HT-29 = experiment: Cytotoxicity against human HT-29 cells; summary of the method: as §1
HCT-116 = experiment: Cytotoxicity against human HCT116 cells; summary of the method: as §1
[8] = read-out: pLC50 (the source's name) (converted)

COc1cc(/C=C/c2cc(O)c3cc(CC=C(C)C)[nH]c3c2)cc2c1O[C@]1(C)CC[C@@H](O)C(C)(C)[C@H]1C2
GI50 (MOLT-4): 0.813 µM | CC50 (MOLT-4; [8]): > 100 µM | TGI (MOLT-4; read-out: pTGI (converted)): > 100 µM | GI50 (TK-10): 19.1 µM | LC50 (TK-10): > 100 µM | TGI (TK-10; read-out: pTGI (converted)): > 100 µM | GI50 (HOP-62): 0.832 µM | CC50 (HOP-62; [8]): > 100 µM | TGI (HOP-62; read-out: pTGI (converted)): 46.8 µM | GI50 (T47D): 29.5 µM | CC50 (T47D; [8]): > 100 µM | TGI (T47D; read-out: pTGI (converted)): > 100 µM | GI50 (MDA-MB-435): 3.8 µM | CC50 (MDA-MB-435; [8]): > 100 µM | TGI (MDA-MB-435; read-out: pTGI (converted)): > 100 µM | GI50 (786-0): 0.363 µM | LC50 (concentration killing 50% of cells) (786-0): > 100 µM | TGI (786-0; read-out: pTGI (converted)): 11 µM | GI50 (COLO 205): 2.75 µM | CC50 (COLO 205; [8]): 22.4 µM | TGI (COLO 205; read-out: pTGI (converted)): 8.32 µM | GI50 (MCF7): 2.45 µM | LC50 (MCF7): > 100 µM | TGI (MCF7; read-out: pTGI (converted)): 50.1 µM | GI50 (MDA-MB-468): 3.02 µM | LC50 (MDA-MB-468): > 100 µM | TGI (MDA-MB-468; read-out: pTGI (converted)): 26.9 µM | GI50 (SK-MEL-2): 1.95 µM | CC50 (SK-MEL-2; [8]): > 100 µM | TGI (SK-MEL-2; read-out: pTGI (converted)): > 100 µM | GI50 (SF-268): 4.27 µM | CC50 (SF-268; [8]): > 100 µM | TGI (SF-268; read-out: pTGI (converted)): > 100 µM | GI50 (BT-549): 3.72 µM | CC50 (BT-549; [8]): > 100 µM | TGI (BT-549; read-out: pTGI (converted)): 50.1 µM | GI50 (HL-60(TB)): 18.6 µM | CC50 (HL-60(TB); [8]): > 100 µM | TGI (HL-60(TB); read-out: pTGI (converted)): > 100 µM | GI50 (LOX IMVI): 2.82 µM | CC50 (LOX IMVI; [8]): > 100 µM | TGI (LOX IMVI; read-out: pTGI (converted)): 75.9 µM | GI50 (NCI-H23): 6.31 µM | CC50 (NCI-H23; [8]): > 100 µM | TGI (NCI-H23; read-out: pTGI (converted)): > 100 µM | GI50 (K562): 2.04 µM | CC50 (K562; [8]): > 100 µM | TGI (K562; read-out: pTGI (converted)): > 100 µM | GI50 (NCI-H460): 3.31 µM | CC50 (NCI-H460; [8]): > 100 µM | TGI (NCI-H460; read-out: pTGI (converted)): > 100 µM | GI50 (HCC 2998): 9.55 µM | CC50 (HCC 2998; [8]): > 100 µM | TGI (HCC 2998; read-out: pTGI (converted)): > 100 µM | GI50 ([1]; HCT-15): 1.45 µM | CC50 ([1]; HCT-15, read-out: pLC50 (the source's name) (converted)): > 100 µM | TGI ([1]; HCT-15, read-out: pTGI (converted)): 17.4 µM | GI50 ([2]; UACC-62): 0.955 µM | CC50 ([2]; UACC-62, read-out: pLC50 (the source's name) (converted)): > 100 µM | TGI ([2]; UACC-62, read-out: pTGI (converted)): 7.59 µM | GI50 (MDA-MB-231): 2.69 µM | LC50 (MDA-MB-231): > 100 µM | TGI (MDA-MB-231; read-out: pTGI (converted)): 63.1 µM | GI50 ([3]; UACC-257): 12 µM | CC50 ([3]; UACC-257, read-out: pLC50 (the source's name) (converted)): > 100 µM | TGI ([3]; UACC-257, read-out: pTGI (converted)): 81.3 µM | GI50 (SF-295; read-out: GI50): 0.29 µM | GI50 (SF-295; read-out: pGI50 (converted)): 0.288 µM | CC50 (SF-295; [8]): 51.3 µM | TGI (SF-295; read-out: pTGI (converted)): 1.51 µM | GI50 (M14): 1.66 µM | CC50 (M14; [8]): 63.1 µM | TGI (M14; read-out: pTGI (converted)): 9.33 µM | GI50 (PC-3): 1.02 µM | LC50 (PC-3): > 100 µM | TGI (PC-3; read-out: pTGI (converted)): > 100 µM | GI50 (SNB-75): 0.49 µM | CC50 (SNB-75; [8]): > 100 µM | TGI (SNB-75; read-out: pTGI (converted)): > 100 µM | GI50 (SF-539): 0.324 µM | CC50 (SF-539; [8]): 83.2 µM | TGI (SF-539; read-out: pTGI (converted)): 2.75 µM | GI50 (RXF 393): 0.0832 µM | LC50 (RXF 393): 11.2 µM | TGI (RXF 393; read-out: pTGI (converted)): 0.447 µM | GI50 (IGROV-1): 5.01 µM | CC50 (IGROV-1; [8]): > 100 µM | TGI (IGROV-1; read-out: pTGI (converted)): > 100 µM | GI50 ([4]; OVCAR-4): 28.8 µM | CC50 ([4]; OVCAR-4, read-out: pLC50 (the source's name) (converted)): > 100 µM | TGI ([4]; OVCAR-4, read-out: pTGI (converted)): > 100 µM | GI50 [5]: 64.6 µM | CC50 [5, 8]: > 100 µM | TGI ([5]; read-out: pTGI (converted)): > 100 µM | GI50 ([6]; OVCAR-3): 43.7 µM | CC50 ([6]; OVCAR-3, read-out: pLC50 (the source's name) (converted)): > 100 µM | TGI ([6]; OVCAR-3, read-out: pTGI (converted)): > 100 µM | GI50 (CAKI-1): 4.07 µM | LC50 (CAKI-1): > 100 µM | TGI (CAKI-1; read-out: pTGI (converted)): 93.3 µM | GI50 (SR): 0.759 µM | CC50 (SR; [8]): > 100 µM | TGI (SR; read-out: pTGI (converted)): > 100 µM | GI50 (CCRF-CEM): 0.741 µM | CC50 (CCRF-CEM; [8]): > 100 µM | TGI (CCRF-CEM; read-out: pTGI (converted)): > 100 µM | GI50 (DU-145): 8.13 µM | LC50 (50% lethal concentration) (DU-145): > 100 µM | TGI (DU-145; read-out: pTGI (converted)): > 100 µM | GI50 (SK-OV-3): 3.39 µM | LC50 (SK-OV-3): > 100 µM | TGI (SK-OV-3; read-out: pTGI (converted)): > 100 µM | GI50 ([7]; OVCAR-8): > 100 µM | CC50 ([7]; OVCAR-8, read-out: pLC50 (the source's name) (converted)): > 100 µM | TGI ([7]; OVCAR-8, read-out: pTGI (converted)): > 100 µM | GI50 (SK-MEL-5): 1.41 µM | CC50 (SK-MEL-5; [8]): 7.24 µM | TGI (SK-MEL-5; read-out: pTGI (converted)): 3.16 µM | GI50 (KM12): 2.04 µM | CC50 (KM12; [8]): 74.1 µM | TGI (KM12; read-out: pTGI (converted)): 10.5 µM | GI50 (NCI-H226): 57.5 µM | CC50 (NCI-H226; [8]): > 100 µM | TGI (NCI-H226; read-out: pTGI (converted)): > 100 µM | GI50 (HT-29): 2.63 µM | CC50 (HT-29; [8]): 79.4 µM | TGI (HT-29; read-out: pTGI (converted)): 18.6 µM | GI50 (HCT-116): 2.34 µM | CC50 (HCT-116; [8]): > 100 µM | TGI (HCT-116; read-out: pTGI (converted)): > 100 µM
